Assays:
Procathepsin L [1] = molecular target: T1, Procathepsin L (Homo sapiens, UniProt P07711); experiment: Inhibition of human liver cathepsin L assessed as pseudo Michaelis-Menten constant at 10 nM using varying levels of Z-Phe-Arg-AMC as substrate measured every 5 mins for 1 hr by fluorescence assay
[2] = Drug uptake in lung of SCID mouse xenografted with human HT-29 cells pretreated for 1 hr with colchicine at 1 mg/kg, ip followed by 177Lu labelled compound at 0.37 MBq/mouse, iv measured at 24 hrs by gamma counter analysis; type: ADME, organism-based; details: in vivo
How it was run: (§1)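 HT-29 flank xenografts in female SCID mice (5 × 10^6 cells in Matrigel, about 80 mm3). Colchicine 1 mg/kg was given i.p. before a tail-vein injection of 10 μCi (0.37 MBq) of purified 177Lu-conjugate. Tissues were taken at 24 h, weighed and gamma-counted as %ID/g; mean ± SD, n = 5.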

[3] = Drug retention in liver lysates of mouse xenografted with human HT-29 cells assessed as macromolecule associated radioactivity at 29.6 MBq co-treated with D-lysine measured after 72 hrs using 177Lu labelled compound by gamma counter analysis relative to control; type: ADME, tissue-based; details: in vivo
[4] = Drug uptake in brain of SCID mouse xenografted with human HT-29 cells pretreated for 1 hr with colchicine at 1 mg/kg, ip followed by 177Lu labelled compound at 0.37 MBq/mouse, iv measured at 24 hrs by gamma counter analysis; type: ADME, organism-based; details: in vivo; how it was run: as §1
[5] = Drug uptake in kidney of SCID mouse xenografted with human HT-29 cells using 177Lu labelled compound at 0.37 MBq/mouse, iv co-treated with D-lysine at 40 mg/kg measured at 24 hrs by gamma counter analysis; type: ADME, organism-based; details: in vivo
How it was run: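 Female SCID mice bore s.c. HT-29 xenografts (5 × 10^6 cells in Matrigel, about 80 mm3). D-lysine 40 mg/kg was co-injected i.v. with 10 μCi (0.37 MBq) of purified 177Lu-conjugate. Tissues were harvested at 24 h, weighed and gamma-counted, reported as %ID/g; mean ± SD, n = 5.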

[6] = Ratio of drug uptake in SCID mouse xenograted with human HT-29 cells assessed as tumour retention to drug uptake in lung of SCID mouse xenografted with human HT-29 cells cotreated with D-lysine at 40 mg/kg measured after 24 hrs using 177Lu labelled compound; type: ADME, organism-based, Tumor/Lung; details: in vivo
[7] = Ratio of drug uptake in SCID mouse xenograted with human HT-29 cells assessed as tumour retention to drug uptake in pancreas of SCID mouse xenografted with human HT-29 cells cotreated with D-lysine at 40 mg/kg measured after 24 hrs using 177Lu labelled compound; type: ADME, organism-based, Tumor/Pancreas; details: in vivo
[8] = Drug uptake in spleen of SCID mouse xenografted with human HT-29 cells pretreated for 1 hr with colchicine at 1 mg/kg, ip followed by 177Lu labelled compound at 0.37 MBq/mouse, iv measured at 24 hrs by gamma counter analysis; type: ADME, organism-based; details: in vivo
How it was run: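 HT-29 xenograft SCID mice pretreated with colchicine 1 mg/kg i.p., then given 177Lu conjugate i.v. at 10 μCi (0.37 MBq)/mouse. Tissues excised at 24 h, weighed and gamma counted for %ID/g (n = 5, mean ± SD).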

[9] = Drug retention in human HT-29 cells assessed as increase in mean fluorescence intensity at 5 uM incubated for 2 hrs and measured at 2 to 4 hrs using natEu labelled compound by lysotracker green staining based confocal microscopic analysis; type: ADME, cell-based; details: ht-29, 2 h
How it was run: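 HT-29 cells (1.25 × 10^5/well) loaded with natEu conjugate (5 μM), washed, then chased in fresh medium up to 24 h. Lysotracker Green (100 nM) applied 2 h before each read; cells fixed and imaged confocally at 405/488 nm. Per-cell mean fluorescence and Lysotracker co-localization quantified.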

[10] = Ratio of drug uptake in SCID mouse xenograted with human HT-29 cells assessed as tumour retention to drug uptake in liver of SCID mouse xenografted with human HT-29 cells cotreated with D-lysine at 40 mg/kg measured after 24 hrs using 177Lu labelled compound; type: ADME, organism-based, Tumor/Liver; details: in vivo
[11] = Drug uptake in SCID mouse xenografted with human HT-29 cells assessed as tumour retention pretreated for 1 hr with colchicine at 1 mg/kg, ip followed by 177Lu labelled compound at 0.37 MBq/mouse, iv measured at 24 hrs by gamma counter analysis; type: ADME, organism-based; details: in vivo
How it was run: (§2)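 Female SCID mice bearing s.c. flank HT-29 xenografts (5 × 10^6 cells in Matrigel, ~80 mm3). Given 10 μCi (0.37 MBq) 177Lu conjugate i.v. by tail vein; groups sacrificed at 4, 24, 72 h. Tissues weighed and gamma-counted as %ID/g, excretion as %ID; n = 5, mean ± SD. Blocking arms: colchicine 1 mg/kg i.p. beforehand, or D-lysine 40 mg/kg co-injected.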

[12] = Drug retention in kidney of mouse xenografted with human HT-29 cells assessed as reduction in tissue-conjugate adduct formation at 29.6 MBq co-treated with D-lysine at 40 mg/kg measured after 72 hrs using 177Lu labelled compound by SDS-PAGE analysis; type: ADME, organism-based; details: in vivo
Procathepsin L [13] = molecular target: T1, Procathepsin L; experiment: Inhibition of human liver cathepsin L using Z-Phe-Arg-AMC as substrate assessed as second order rate constant measured every 5 mins for 1 hr by fluorescence assay
How it was run: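 Human liver cathepsin L in acetate buffer pH 5.5 (340 mM sodium acetate, 60 mM acetic acid, 1 mM EDTA, 3 mM DTT). Conjugate 1–500 nM; Z-Phe-Arg-AMC 100 μM; 37 °C. […] Biological triplicate.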

[14] = Drug uptake in bone of SCID mouse xenografted with human HT-29 cells pretreated for 1 hr with colchicine at 1 mg/kg, ip followed by 177Lu labelled compound at 0.37 MBq/mouse, iv measured at 24 hrs by gamma counter analysis; type: ADME, organism-based, Bone element; details: in vivo; how it was run: as §1
[15] = Drug retention in liver lysates of mouse xenografted with human HT-29 cells assessed as macromolecule associated radioactivity at 29.6 MBq measured after 72 hrs using 177Lu labelled compound by gamma counter analysis relative to control; type: ADME, tissue-based; details: in vivo
How it was run: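 HT-29 xenograft mice given 800 μCi (29.6 MBq) 177Lu conjugate i.v. and killed at 72 h. Tumor, liver and kidney homogenized in RIPA with protease inhibitor and supernatants run on SDS-PAGE autoradiography. Other supernatant aliquots filtered through 10 kDa MWCO devices to give the % macromolecule-associated radioactivity; n = 3.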

[16] = Drug distribution in human HT-29 cells assessed as adduct signals at 24 hrs relative to baseline; type: ADME, cell-based; details: ht-29, 24 h
How it was run: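 HT-29 cells preloaded 4 h with 177Lu conjugate (0.74 MBq), washed and chased in fresh medium. Lysates taken at 0 and 24 h and run on SDS-PAGE autoradiography; adduct band radioactivity at 24 h expressed relative to the 0 h intensity.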

[17] = Drug uptake in blood of SCID mouse xenografted with human HT-29 cells using 177Lu labelled compound at 0.37 MBq/mouse, iv co-treated with D-lysine at 40 mg/kg measured at 24 hrs by gamma counter analysis; type: ADME, organism-based; details: in vivo; how it was run: as §2
[18] = Drug uptake in small intestine of SCID mouse xenografted with human HT-29 cells pretreated for 1 hr with colchicine at 1 mg/kg, ip followed by 177Lu labelled compound at 0.37 MBq/mouse, iv measured at 24 hrs by gamma counter analysis; type: ADME, organism-based; details: in vivo; how it was run: as §1

T1 sequence (P07711 114-333 limits assumed): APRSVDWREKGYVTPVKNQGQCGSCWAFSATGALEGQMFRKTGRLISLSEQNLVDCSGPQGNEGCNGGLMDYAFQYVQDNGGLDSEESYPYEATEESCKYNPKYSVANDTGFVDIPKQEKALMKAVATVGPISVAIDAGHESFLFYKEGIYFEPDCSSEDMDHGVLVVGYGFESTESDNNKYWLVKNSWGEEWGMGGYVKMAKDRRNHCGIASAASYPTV

Row | K (Procathepsin L [1]) | Drug uptake [2] | Drug uptake [3] | Drug uptake [4] | Drug uptake [5] | Ratio [6] | Ratio [7] | Drug uptake [8] | Drug uptake [9] | Ratio [10] | Drug uptake [11] | Drug uptake [12] | K (Procathepsin L [13]) | Drug uptake [14] | Drug uptake [15] | Drug uptake [16] | Drug uptake [17] | Drug uptake [18] | Structure (SMILES)
1 | 37 µM | – | – | – | – | – | – | – | – | – | – | – | – | – | – | – | – | – | Cc1cc(O)cc(C)c1C[C@H](NC(=O)[C@@H]1CCCN1C(=O)[C@H](CCCNC(=N)N)NC(=O)[C@H](CCCNC(=N)N)N(C)C(=O)[C@@H]1CCCN1C(=O)[C@H](CCCCN)NC(=O)[C@@H](CO)NC(=O)[C@@H](CO)NC(=O)[C@@H](CO)NC(=O)[C@H](Cc1cn(CCNC(=O)[C@H](CCCNC(=N)N)NC(=O)[C@H](CC(C)C)NC(=O)CCC(=O)O)nn1)NC(=O)CN1CCN(CC(=O)O)CCN(CC(=O)O)CCN(CC(=O)O)CC1)C(=O)N[C@H](C(=O)N[C@@H](CC(C)C)C(=O)O)C(C)(C)C
2 | – | 3.2 % ID/g | 80% | 0.07 % ID/g | 34 % ID/g | 15 | 75 | 4 % ID/g | Not Active | 9.6 | 1.7 % ID/g | 47% | 24000 M⁻¹ s⁻¹ | 0.36 % ID/g | 80% | 55% | 0.02 % ID/g | 2.2 % ID/g | Cc1cc(O)cc(C)c1C[C@H](NC(=O)[C@@H]1CCCN1C(=O)[C@H](CCCNC(=N)N)NC(=O)[C@H](CCCNC(=N)N)N(C)C(=O)[C@@H]1CCCN1C(=O)[C@H](CCCCN)NC(=O)[C@@H](CO)NC(=O)[C@@H](CO)NC(=O)[C@@H](CO)NC(=O)[C@H](Cc1cn(CCNC(=O)[C@H](CCCNC(=N)N)NC(=O)[C@H](CC(C)C)NC(=O)C2OC2C(=O)O)nn1)NC(=O)CN1CCN(CC(=O)O)CCN(CC(=O)O)CCN(CC(=O)O)CC1)C(=O)N[C@H](C(=O)N[C@@H](CC(C)C)C(=O)O)C(C)(C)C (stereo partly drawn)
